High-throughput results from PubChem BioAssay.
Most compounds without a hit are left out; they make up all but 2.2% or so of the library.
PERK inhibitor: block of dimerizer-induced PERK translation repression, primary screen, PERK inhibitor project, CHO PERK-DD cells, SEAP luminescence, HTS; Eukaryotic translation initiation factor 2-alpha kinase 3 (Homo sapiens), Q9NZJ5; CHO PERK-DD fusion, SEAP luminescence translation reporter; inhibition, % at 5.6 µM; 0.17% of 220,000 active;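 active means inhibition above the mean inhibition of all tested compounds plus 3 SD, set separately per screening campaign, cut at about 2.9% in these data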;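 further: PERK kinase domain activated by AP20187 dimerizer at 100 nM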
Runt-SMMHC FRET: inhibitors of RUNX1 Runt–CBFb-SMMHC binding, primary screen, biochemical, FRET, Cerulean-Runt, Venus-CBFb-SMMHC, uHTS. Runt-related transcription factor 1 (Homo sapiens) + Core-binding factor subunit beta …. Cerulean-Runt/Venus-CBFb-SMMHC FRET ratio 530/480, 1 h. inhibition, % at 20 µM. 0.74% of 220,000 active. AID 1434, 2008;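 active means mean inhibition across duplicate retests at 20 µM reaching about 50%, limit read from the data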;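 further: inhibitors lower the FRET ratio by blocking Runt binding to CBFb-SMMHC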
RanGTP-Imp inh: inhibitors of RanGTP-importin-beta interaction, primary screen, biochemical, FRET, CFP-Ran, YFP-importin-beta, homogeneous; Ran GTPase (GTP-bound) - importin-beta complex; cell-free CFP-Ran/YFP-importin-beta FRET ratio; inhibition, % (test concentration not listed); 1.1% of 300,000 active; AID 2216, 2009;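 active means more than half of the replicate wells show a fall in the fluorescence ratio signal beyond about 16%, limit read from the data, passing the limit was not always enough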
Runt-CBFb FRET: inhibitors of RUNX1 Runt–CBFb binding, primary screen, biochemical, FRET, Cerulean-Runt, Venus-CBFb, uHTS | Runt-related transcription factor 1 (Homo sapiens) + Core-binding factor subunit beta … | Cerulean-Runt/Venus-CBFb FRET ratio 530/480, 1 h | inhibition, % at 20 µM | 0.46% of 220,000 active | AID 1496, 2009;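 active means inhibition over about 50% at 20 µM in the single-dose screen, limit read from the data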
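Measured by: fluorescence energy transfer, 422 nm excitation, 530/480 nm emission; Assay system: Cerulean-Runt domain; Medium: Tris pH 7.5 buffer with BSA; Measure: loss of energy transfer signal; Controls: 5 µM unlabeled CBFb as full-inhibition high control; Incubation: protein complex preformed 1 h, compound exposure 1 h, room temperature, dark.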
Hck-Nef inh: inhibitors of Nef-activated human Hck kinase, primary screen, biochemical, Z-Lyte FRET, 384-well, Hck-YEEI. Tyrosine-protein kinase HCK (Homo sapiens), P08631. Recombinant Hck-YEEI plus Nef, Z-Lyte FRET kinase assay. inhibition, % at 20 µM. 0.68% of 220,000 active;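 active means Hck-Nef kinase inhibition above about 50%, limit read from the data; inactive means inhibition below that limit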
Target sequence (P08631 whole entry, looked up): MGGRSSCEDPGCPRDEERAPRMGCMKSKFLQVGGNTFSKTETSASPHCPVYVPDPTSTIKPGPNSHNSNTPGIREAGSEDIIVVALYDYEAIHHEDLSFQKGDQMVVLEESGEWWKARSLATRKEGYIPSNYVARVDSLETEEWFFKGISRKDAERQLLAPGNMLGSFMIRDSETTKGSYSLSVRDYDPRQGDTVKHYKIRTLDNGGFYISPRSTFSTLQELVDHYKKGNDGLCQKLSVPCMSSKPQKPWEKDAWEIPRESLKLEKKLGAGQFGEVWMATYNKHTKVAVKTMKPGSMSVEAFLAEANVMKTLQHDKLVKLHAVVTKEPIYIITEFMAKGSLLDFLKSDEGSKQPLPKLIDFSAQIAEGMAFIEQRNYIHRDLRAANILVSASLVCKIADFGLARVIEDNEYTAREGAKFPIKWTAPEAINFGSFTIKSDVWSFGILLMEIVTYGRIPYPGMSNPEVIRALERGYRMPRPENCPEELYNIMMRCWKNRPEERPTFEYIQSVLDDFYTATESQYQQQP
eIF4E-4G inh: eIF4E–eIF4G protein interaction inhibitors, primary screen, biochemical, uHTS, TR-FRET, eIF4GI fragment; Eukaryotic translation initiation factor 4E (Mus musculus) + Eukaryotic translation …; TR-FRET eIF4E-eIF4GI(517-606) binding, 2 h; inhibition, % at 21.7 µM; 0.37% of 220,000 active;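 active means inhibition above about 30%, limit read from the data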
Of the large screens only hits and unclear results are named; the others gave an inactive call; [ ] = another dose, or the depositor's remark.

COC(=O)c1ccc[n+](CC(=O)Nc2ccc(OC(F)F)cc2)c1	none
CCCN(CCC)CC(O)Cn1cc(/C=C/C(=O)c2ccccc2)c2ccccc21 (stereo not drawn)	RanGTP-Imp inh 29
O=C(c1nc2n(n1)C(c1ccc(Cl)cc1)C=C(c1ccccc1)N2)N1CCOCC1 (stereo not drawn)	Runt-SMMHC FRET 62
COc1ccc(C(=O)Nc2cc(=O)n(C)c(=O)n2C)cc1	none
COCCCNC(=O)c1c(N)n(-c2ccccc2)c2nc3ccccc3nc12	Runt-SMMHC FRET 81, RanGTP-Imp inh 87, Runt-CBFb FRET 54
CCOC(=S)NC(=O)c1sc2ccccc2c1Cl	RanGTP-Imp inh 53
COc1ccccc1CCNC(=O)C(=O)c1cn(CC(=O)N2CCCC2)c2ccccc12	none (no result: PERK inhibitor, Runt-SMMHC FRET, Runt-CBFb FRET, Hck-Nef inh, eIF4E-4G inh)
Cn1c(=O)c(C(=O)COC(=O)c2cc(-c3ccco3)nc3ccccc23)c(N)n(CC2CC2)c1=O	Hck-Nef inh 51
Cc1cc(O)c(C=O)c2c1C(=O)Oc1c(CO)c(O)c3c(c1O2)C(O)OC3=O (stereo not drawn)	Runt-CBFb FRET 53 (no result: RanGTP-Imp inh)
COc1ccc(C(CNC(=O)C(=O)Nc2ccc3c(c2)OCCO3)N2CCN(C)CC2)cc1 (stereo not drawn)	none (no result: PERK inhibitor, Runt-SMMHC FRET, Runt-CBFb FRET, Hck-Nef inh, eIF4E-4G inh)
Cc1cc(C)cc(N(C(=O)c2snc(C(N)=O)c2N)C(C(=O)NCC2CCCO2)c2ccc(C)o2)c1 (stereo not drawn)	none (no result: PERK inhibitor, Runt-SMMHC FRET, Runt-CBFb FRET, Hck-Nef inh, eIF4E-4G inh)
CC1CC1c1ccc(/C=C(\C#N)C(=O)Nc2cccc(Cl)c2Cl)o1 (stereo not drawn)	RanGTP-Imp inh 40
CN1CCc2c(sc(NC(=O)C3CCCN3S(=O)(=O)c3ccc(Cl)s3)c2C(N)=O)C1 (stereo not drawn)	RanGTP-Imp inh 163.9 (no result: PERK inhibitor, Runt-SMMHC FRET, Runt-CBFb FRET, Hck-Nef inh, eIF4E-4G inh)
Cc1cc2c(c(=O)n1CCCn1ccnc1)C(c1ccco1)C(C#N)=C(N)O2 (stereo not drawn)	Runt-SMMHC FRET 108
CNC(=S)Nc1cccc(C(C)=O)c1	Hck-Nef inh 72.6
O=c1oc(-c2cccs2)nc2scc(-c3cccs3)c12	none
O=C1/C(=C\c2ccco2)SC(=S)N1C1CCCCC1	none (no result: PERK inhibitor, Runt-SMMHC FRET, Runt-CBFb FRET, Hck-Nef inh, eIF4E-4G inh)
Cc1ccc2oc(C(=O)N3CCN(Cc4ncccc4C)CC3)c(C)c2c1	none (no result: PERK inhibitor, Runt-SMMHC FRET, Runt-CBFb FRET, Hck-Nef inh, eIF4E-4G inh)
CCOCCCNC(=S)NCCCNc1nc2c(C)cc(C)cc2cc1C#N	Runt-SMMHC FRET 91 (no result: RanGTP-Imp inh)
O=C1CCCN=C(Nc2ccc(F)c(Cl)c2)S1	none
Nc1cc(-c2ccccc2)nn1Cc1ccccc1	RanGTP-Imp inh 31.6
Cc1cc2nc[nH]c2cc1[N+](=O)[O-]	none
COc1cc(/C=N/Nc2nn3cnnc3c3ccccc23)ccc1O	none
CN(C)c1nc(-c2ccccc2)c2cc(Cl)ccc2n1	RanGTP-Imp inh 21 (no result: PERK inhibitor, Runt-SMMHC FRET, Runt-CBFb FRET, Hck-Nef inh, eIF4E-4G inh)
Cc1noc(NS(=O)(=O)c2ccc(N3C(=O)c4ccccc4C3=O)cc2)c1C	none
FC(F)(F)c1cc(-c2cccs2)nc2cc(-c3cccs3)nn12	RanGTP-Imp inh 43.4
COc1ccc(/C=C/C(=O)N[C@@H](C)C(=O)O)cc1	PERK inhibitor 3.4
Cc1ccc(NC(NC(=O)OCCn2c([N+](=O)[O-])cnc2C)C(Cl)(Cl)Cl)cc1 (stereo not drawn)	RanGTP-Imp inh 17.8
O=C(NCCN1CCCCC1)c1cc(Cl)ccc1Cl	none (no result: PERK inhibitor, Runt-SMMHC FRET, Runt-CBFb FRET, Hck-Nef inh, eIF4E-4G inh)
Cc1cc(=O)[nH]c(N/N=C/c2cccs2)n1	none
CCOC(=O)c1c(C)[nH]c(C)c1C(=O)COC(=O)c1ccc(Cl)c(S(=O)(=O)NCc2ccccc2)c1	none
